In the library only some 4% were active in any assay of this set; here they are far more common.
E-selectin induc – E-selectin induction on HUVECs | HUVEC E-selectin immunofluorescence imaging; normalized: neutral wells 0, TNF-alpha wells 100 | P16581 | activation, % at 7.58 µM | hit rate 0.37% among 260,000;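 active means mean E-selectin-positive cell signal at least 10% of the positive control, reached in at least 60% of replicates, without over 20% cell loss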
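assay system = HUVEC, human umbilical vein endothelial cells | input = 3,000 HUVEC seeded per well | medium = EGM-2 growth medium on 0.1% gelatin-coated wells | dosing = one compound dose added by pin transfer | signal = immunofluorescence imaging | read-out basis = % PE-positive cells | control set = TNF-alpha, DMSO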
FGF22 binding – shifts melting point of recombinant human FGF22; Q9HCT0; recombinant FGF22 thermal shift, SYPRO orange fluorescence; percent of sucrose octasulfate shift, DMSO zero; activity (Tm shift, normalised), % at 9.99 µM; hit rate 1.5% among 340,000; AID 651658;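 active means mean Tm shift, scaled 0 neutral to 100 positive control, at about 1.3% or above, every replicate too, limit read from the data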
Target sequence (Q9HCT0 whole entry, looked up): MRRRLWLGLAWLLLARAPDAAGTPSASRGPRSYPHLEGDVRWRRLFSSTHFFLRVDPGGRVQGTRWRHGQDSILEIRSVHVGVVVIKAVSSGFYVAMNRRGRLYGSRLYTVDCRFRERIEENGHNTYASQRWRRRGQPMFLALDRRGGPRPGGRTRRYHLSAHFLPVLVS
SIRT5 inh – blocks human SIRT5 desuccinylation of peptide; Q9NXA8; Purified SirT5, succinyl-peptide AMC, trypsin-coupled fluorescence; hit rate 1.1% among 330,000; inhibition, % at 15 µM; in the data active means inhibition above about 15%
Target sequence (Q9NXA8 whole entry, looked up): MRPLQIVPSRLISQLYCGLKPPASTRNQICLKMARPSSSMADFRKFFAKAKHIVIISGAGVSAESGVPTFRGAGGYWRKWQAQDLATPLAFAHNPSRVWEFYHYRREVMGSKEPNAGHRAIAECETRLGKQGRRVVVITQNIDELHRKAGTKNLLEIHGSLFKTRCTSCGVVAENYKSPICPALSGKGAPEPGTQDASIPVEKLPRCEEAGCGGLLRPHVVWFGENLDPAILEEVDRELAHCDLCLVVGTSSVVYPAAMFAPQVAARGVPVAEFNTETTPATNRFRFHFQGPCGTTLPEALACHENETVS
C2C12 statin – suppression of simvastatin myotoxicity. hit rate 0.78% among 330,000. C2C12 myotubes + simvastatin, ATP luminescence, 48 h; scaled: DMSO 0, geranylgeraniol control 100. rescue of ATP level, % at 7.49 µM;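 active means mean ATP rescue above about 67%, or every replicate alone reaching that limit, limit read from the data, passing the limit was not always enough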;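 further: myotubes were challenged with 10 µM simvastatin during compound exposure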
FN deposit inh – fibronectin deposition inhibition; AH1F fibroblasts, Alexa488-fibronectin deposition fluorescence, overnight; inhibition, % at 12.6 µM; hit rate 0.086% among 350,000; AID 743247;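 active means mean inhibition across replicates of 30% or more, regardless of how many single replicates reach that level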;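 further: positive control wells lacked labelled fibronectin entirely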
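Assay system: AH1F fibroblast monolayer, labelled fibronectin deposition. Amount: 10000 cells per well. Also added: labelled fibronectin 24 nM. Compound: single-point pinned compound. Incubation: cell attachment 1 h, compound and FN exposure overnight. Detection: fluorescence after three HBSS washes, excitation 485 nm, emission 525 nm. Read-out: inhibition of fibronectin deposition signal.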
Ecoli rRNA inh – inhibits bacterial ribosomal RNA function over humanized ribosomes | E. coli WT GFP vs humanized-ribosome RFP mutants, fluorescence, 24 h; hits give low values; DMSO median 0, no signal -100 | GFP signal change (wild-type ribosome), % (test concentration not listed) | hit rate 1.6% among 350,000 | AID 720706;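 active means significant combined selectivity score with lowered wild-type GFP, culture density cut under 30%, mutant RFP and density less affected; inactive means any of these conditions unmet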
Active calls of the source: *; . = no result shown; ! = a repeat was not active.

SMILES	E-selectin induc	FGF22 binding	SIRT5 inh	C2C12 statin	FN deposit inh	Ecoli rRNA inh
COc1ccccc1C(CC(=O)c1ccccc1)C(=O)c1ccccc1 (centres undefined)	0	0	17*	.	.	7
Cc1ccc(C2=NS(=O)(=O)N(C)C(C(=O)Nc3cc(C)n(CC(=O)N4CCC(C)CC4)n3)=C2)cc1	.	0	2	10	12	-29*
CCC(C)C(NC(N)=O)C(=O)Nc1ccc(C(=O)OC)cc1 (centres undefined)	.	43*	-5	2	0	3
Nc1nc(CSc2nnnn2-c2ccccc2)nc(N2CCCc3ccccc32)n1	.	.	.	115*	.	.
Cc1nn(Cc2ccccc2)c(C)c1NC(=O)CSc1nnc(-c2cc(Cl)ccc2O)n1C	.	0	0	-16	.	-20*
Cc1ccc(S(=O)(=O)N[C@H]2C=C[C@@H](CC(=O)NC3CCCCC3)O[C@H]2CO)cc1	0	0	4	7	-12	-4
C[C@@H]1CN([C@@H](C)CO)C(=O)c2ccccc2-c2ccccc2CO[C@@H]1CN(C)Cc1cccc(C(=O)O)c1	.	.	.	.	-20	0
COc1ccc(CCNC(=O)CCCn2c(=S)[nH]c3ccsc3c2=O)cc1OC	0	43*	.	3	0	3
O=S(=O)(Nc1ccccc1N1CCOCC1)c1cccs1	.	0	-2	1	-6	4
O=C(NCc1ccco1)N1c2ccccc2Sc2ccccc21	.	0	-3	53	.	-24*
COc1ccc(C2CC(=O)c3cc(OC)c(OC)cc32)cc1OC (centres undefined)	.	0	-2	.	8	6
Cc1ccc(S(=O)(=O)N(C)C[C@@H]2OCCCC[C@H](C)Oc3ccc(NS(=O)(=O)c4ccc(Cl)cc4)cc3C(=O)N([C@@H](C)CO)C[C@H]2C)cc1	0	0	22*	-21	-1	-2
O=C(Nc1nc(-c2ccc(Cl)cc2Cl)cs1)c1ccc(OCC2CCCO2)cc1 (centres undefined)	0	0	112*	.	7	4
CO/N=C/C(=N\Nc1ccc(OC)cc1)C(=O)c1ccc(OC)cc1	.	.	.	6	.	.
OCCC1CN(Cc2cnn(-c3ccccc3Cl)c2)CCN1Cc1ccsc1 (centres undefined)	.	49*	-3	.	6	3
COC(=O)C1=C(C)N(Cc2ccc(Br)cc2)C(=S)NC1c1cccc(OC)c1 (centres undefined)	0	0	2	.	9	0
CS(=O)(=O)c1sc(C#N)c2c1C(=O)CC(c1ccccc1)C2 (centres undefined)	1	0	2	.	37*	-26*
COc1ccccc1CNC(=O)C[C@@H]1CC[C@H](NC(=O)CC2CC2)[C@H](CO)O1	-1	0	-2	-8	-3	-1
CCCc1c(C)[nH]c2ccc(C(=O)O)cc2c1=S	.	0	26*	0	-5	-1
Cn1c(O)c(C2=c3ccccc3=NC2=O)[nH]c1=S	.	.	.	.	2	.
COc1cccc(-n2c(SCC(=O)NC3CC3)nc3ccccc3c2=O)c1	0	43*	.	0	-2	7
O=C(CCCCCN1C(=O)c2ccccc2C1=O)Nc1ccc2c(c1)OCCO2	.	.	.	109*	-11	.
COCC(=O)Nc1ccc2c(c1)C(=O)N(C)[C@H]1CC[C@H](CC(=O)NCc3ccc(OC)cc3)O[C@H]1CO2	0	0	.	-3	-7	1
Cc1noc(C)c1S(=O)(=O)Nc1ccc2c(c1)C(=O)N([C@@H](C)CO)C[C@H](C)[C@@H](CN(C)C(=O)C1CCCCC1)OCCCC[C@H](C)O2	0	0	-4	.	.	-3
C#CCOc1c(Br)cc(/C=N\NC(=O)CN2CCOCC2)cc1OCC	.	.	.	103*	.	.
SMILES	E-selectin induc	FGF22 binding	SIRT5 inh	C2C12 statin	FN deposit inh	Ecoli rRNA inh
C[C@@H]1CN([C@@H](C)CO)C(=O)c2cc(NC(=O)C3CCCCC3)ccc2O[C@@H](C)CCCCO[C@H]1CN(C)C(=O)CCCN(C)C	0	0	-2	.	.	0
CCCc1cc(=O)[nH]c(SCC(=O)Nc2cccc3ccccc23)n1	-10	0	0	51	-1	-6
CC1=C(C(=O)N(C(C)C)C(C)C)CC(CC(=O)NC2CCCCC2)C(=O)N1CCCN1CCCC1=O (centres undefined)	0	-1	33*	4	.	3
COc1cccc(C(=O)NCC(=O)N2CCC(C)CC2)c1	.	.	.	99*	.	.
COc1ccccc1N(CC(=O)N1CCCCCC1)S(=O)(=O)c1ccc(C)cc1	0	0	1	91*	3	-13
COc1ccc2c3c([nH]c2c1)[C@H](CO)N(Cc1ccccc1F)CC31CCN(CC2CC2)CC1	-1	0	3	.	.	0
COc1cccc(CNC(=O)C[C@H]2CC[C@@H](NC(=O)C3CC3)[C@H](CO)O2)c1	0	0	1	-1	0	-4
CC(C)CC1(C)NC(=O)NC1=O (centres undefined)	.	.	.	117*	.	.
C[C@H]1CCCCO[C@@H](CN(C)Cc2ccc3c(c2)OCO3)[C@@H](C)CN([C@@H](C)CO)C(=O)c2cc(NS(=O)(=O)c3ccccc3)ccc2O1	.	.	6	.	2	-2
C[C@@H](CO)NC(=O)c1nc[nH]c1C(=O)N[C@H](C)c1ccccc1	0	43*	.	17	-4	-1
CCC12CC3CC(C1)CC(C(=O)NNC(N)=O)(C3)C2	0	0	1	106*	-2	4
Cc1cccc(NC(=S)N/N=C/c2cccc(O)c2)c1C	0	0	0	.	14	-24*
CN1C(=O)c2ccc(N(C)C)cc2C1=O	.	.	.	109*	.	.
COC(=O)C[C@H]1CC[C@H]2[C@H](COc3ccc(NC(=O)c4cc(C)on4)cc3C(=O)N2C)O1	0	0	1	-2	-6	0
CC(=O)Nc1ccc(-c2ccnc3c2CC(C(=O)NCc2ccc(N4CCN(C)CC4)cc2)O3)cc1 (centres undefined)	1	0	-2	12	5	0
O=C(NCc1nnnn1-c1ccc(F)cc1)c1ccc([N+](=O)[O-])o1	-2	0	0	70*	8	-14
